Assays:
Assay type in all cases: functional
Enterococcus faecalis [1] = test: Antibacterial activity against Enterococcus faecalis 08-10 after 18 to 24 hrs by twofold serial dilution method
Procedure, shortened: (§1)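 MIC determined by the standard twofold serial dilution method on agar media, screening against Gram-positive and Gram-negative strains. Levofloxacin and gemifloxacin were run alongside as reference drugs.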

Staphylococcus aureus [2] = test: Antibacterial activity against Staphylococcus aureus ATCC […] after 18 to 24 hrs by twofold serial dilution method; procedure, shortened: as §1
Streptococcus pneumoniae [3] = test: Antibacterial activity against Streptococcus pneumoniae 08-4 after 18 to 24 hrs by twofold serial dilution method; procedure, shortened: as §1
Pseudomonas aeruginosa [4] = test: Antibacterial activity against Pseudomonas aeruginosa 09-33 after 18 to 24 hrs by twofold serial dilution method; procedure, shortened: as §1
[5] = test system: Staphylococcus epidermidis; test: Antibacterial activity against methicillin-sensitive Staphylococcus epidermidis 09-3 after 18 to 24 hrs by twofold serial dilution method
Procedure, shortened: (§2)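 Standard twofold serial agar dilution method on agar media for MIC determination. Screened against representative Gram-positive and Gram-negative strains. Levofloxacin and GMFX served as control drugs.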

Pseudomonas aeruginosa [6] = test: Antibacterial activity against Pseudomonas aeruginosa 09-34 after 18 to 24 hrs by twofold serial dilution method; procedure, shortened: as §1
[7] = test system: Staphylococcus epidermidis; test: Antibacterial activity against methicillin-sensitive Staphylococcus epidermidis 09-6 after 18 to 24 hrs by twofold serial dilution method; procedure, shortened: as §2
Escherichia coli [8] = test: Antibacterial activity against Escherichia coli 08-21 after 18 to 24 hrs by twofold serial dilution method; procedure, shortened: as §1
Streptococcus pneumoniae [9] = test: Antibacterial activity against Streptococcus pneumoniae 08-2 after 18 to 24 hrs by twofold serial dilution method; procedure, shortened: as §1
[10] = test system: Staphylococcus epidermidis; test: Antibacterial activity against methicillin-resistant Staphylococcus epidermidis 09-2 after 18 to 24 hrs by twofold serial dilution method; procedure, shortened: as §2
Staphylococcus aureus [11] = test: Antibacterial activity against methicillin-sensitive Staphylococcus aureus 08-2 after 18 to 24 hrs by twofold serial dilution method; procedure, shortened: as §2
Pseudomonas aeruginosa [12] = test: Antibacterial activity against Pseudomonas aeruginosa 09-32 after 18 to 24 hrs by twofold serial dilution method; procedure, shortened: as §1
Escherichia coli [13] = test: Antibacterial activity against Escherichia coli ATCC 25922 after 18 to 24 hrs by twofold serial dilution method; procedure, shortened: as §1
Enterococcus faecium [14] = test: Antibacterial activity against Enterococcus faecium 08-2 after 18 to 24 hrs by twofold serial dilution method; procedure, shortened: as §1
Klebsiella pneumoniae [15] = test: Antibacterial activity against Klebsiella pneumoniae 09-23 after 18 to 24 hrs by twofold serial dilution method; procedure, shortened: as §1
Klebsiella pneumoniae [16] = test: Antibacterial activity against Klebsiella pneumoniae 09-21 after 18 to 24 hrs by twofold serial dilution method; procedure, shortened: as §1
Klebsiella pneumoniae [17] = test: Antibacterial activity against Klebsiella pneumoniae 09-22 after 18 to 24 hrs by twofold serial dilution method; procedure, shortened: as §1
Enterococcus faecalis [18] = test: Antibacterial activity against Enterococcus faecalis 08-12 after 18 to 24 hrs by twofold serial dilution method; procedure, shortened: as §1
Staphylococcus aureus [19] = test: Antibacterial activity against methicillin-resistant Staphylococcus aureus 08-1 after 18 to 24 hrs by twofold serial dilution method; procedure, shortened: as §2
[20] = test system: Staphylococcus epidermidis; test: Antibacterial activity against methicillin-resistant Staphylococcus epidermidis 09-3 after 18 to 24 hrs by twofold serial dilution method; procedure, shortened: as §2
Escherichia coli [21] = test: Antibacterial activity against Escherichia coli 08-22 after 18 to 24 hrs by twofold serial dilution method; procedure, shortened: as §1
Pseudomonas aeruginosa [22] = test: Antibacterial activity against Pseudomonas aeruginosa ATCC 27853 after 18 to 24 hrs by twofold serial dilution method; procedure, shortened: as §1
Pseudomonas aeruginosa [23] = test: Antibacterial activity against Pseudomonas aeruginosa 09-35 after 18 to 24 hrs by twofold serial dilution method; procedure, shortened: as §1
Enterococcus faecium [24] = test: Antibacterial activity against Enterococcus faecium 08-7 after 18 to 24 hrs by twofold serial dilution method; procedure, shortened: as §1
[25] = test system: Staphylococcus epidermidis; test: Antibacterial activity against methicillin-resistant Staphylococcus epidermidis 09-4 after 18 to 24 hrs by twofold serial dilution method; procedure, shortened: as §2

Measured: MIC

CCO/N=C1\CN(c2nc3c(cc2F)c(=O)c(C(=O)O)cn3C2CC2)CC1/C(N)=N\OCC (stereo unspecified)
2 µg/mL: Staphylococcus aureus [2]
128 µg/mL: Escherichia coli [13] | Klebsiella pneumoniae [17] | Pseudomonas aeruginosa [22]
32 µg/mL: [25]
8 µg/mL: [10] | Staphylococcus aureus [11] | [20]
> 128 µg/mL: all other assays above

CO/N=C1\CN(c2nc3c(cc2F)c(=O)c(C(=O)O)cn3-c2ccc(F)cc2F)CC1/C(N)=N\OC (stereo unspecified)
16 µg/mL: Streptococcus pneumoniae [9]
128 µg/mL: Pseudomonas aeruginosa [12] | Escherichia coli [13] | Pseudomonas aeruginosa [22] | Pseudomonas aeruginosa [23]
0.25 µg/mL: Streptococcus pneumoniae [3] | [7] | Staphylococcus aureus [11] | Staphylococcus aureus [19] | [20] | [25]
1 µg/mL: Klebsiella pneumoniae [17]
0.5 µg/mL: Staphylococcus aureus [2] | [5] | [10]
> 128 µg/mL: all other assays above

C[C@H]1COc2c(N3CCN(C)CC3)c(F)cc3c(=O)c(C(=O)O)cn1c23.C[C@H]1COc2c(N3CCN(C)CC3)c(F)cc3c(=O)c(C(=O)O)cn1c23.O [LEVOFLOXACIN]
0.25 µg/mL: [10] | [20] | Pseudomonas aeruginosa [23] | [25]
0.5 µg/mL: Pseudomonas aeruginosa [22]
0.125 µg/mL: [5] | Escherichia coli [13] | Staphylococcus aureus [19]
4 µg/mL: Enterococcus faecalis [18]
8 µg/mL: Enterococcus faecalis [1] | Enterococcus faecium [14] | Klebsiella pneumoniae [15] | Klebsiella pneumoniae [16]
2 µg/mL: [7] | Enterococcus faecium [24]
16 µg/mL: Escherichia coli [8] | Pseudomonas aeruginosa [12] | Klebsiella pneumoniae [17] | Escherichia coli [21]
0.06 µg/mL: Staphylococcus aureus [2] | Staphylococcus aureus [11]
